The source of these data is ChEMBL document CHEMBL4725371, “A Novel Redox Modulator Induces a GPX4-Mediated Cell Death That Is Dependent on Iron and Reactive Oxygen Species” (J Med Chem, 2020).

Structures are written as SMILES. Active and inactive are the calls of the source. No cut-off for these calls is given here.

Data set [1] has as its system MIA PaCa-2. Kind of data set: Inhibition glutathione synthesis in human MIA PaCa-2 cells at 1 to 2 uM measured after 2 to 4 hrs by GSH/GSSG-glo assay. It counts as functional, cell-based. The note with it: dose microM 1-2, time hrs 2-4. A digest of the protocol:
(§1)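 GSH/GSSG-Glo luminescent assay: 15,000–20,000 MIA PaCa-2 cells per well, attached overnight, treated 2 h and 4 h. Cells were lysed with total or oxidized glutathione reagent, then luciferin generation (30 min, room temperature) and detection reagents added. Luminescence was read after 15 min. Ratio was computed from net RLU as (total − GSSG)/(GSSG/2).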

Data set [2] relates to MIA PaCa-2. Kind of data set: Induction of ferroptosis in human MIA PaCa-2 cells assessed as increase in lipid peroxidation at 100 uM measured after 24 hrs by C11-BODIPY dye based fluorescence assay. It counts as functional, cell-based. A digest of the protocol:
(§2)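 MIA PaCa-2 cells (RPMI 1640, 10% FBS, 37 °C, 5% CO2) exposed to compound for the set time, then 10 μM C11-BODIPY added for 30 min at 37 °C. After two DPBS washes, read in HBSS at 581/591 nm (reduced dye) and 488/510 nm (oxidized dye); emission ratio calculated, unpaired Student's t-test.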

In data set [3] the test system is MIA PaCa-2. Kind of data set: Induction of reactive oxygen species in human MIA PaCa-2 cells at 200 uM measured after 30 mins in presence of N-acetylcysteine by CM-H2DCFDA dye based fluorescence assay. It counts as functional, cell-based. A digest of the protocol: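 MIA PaCa-2 cells seeded at 1.8 × 10⁴/well, attached overnight, then loaded with 10 μM CM-H2DCFDA in HBSS for 40 min at 37 °C. Washed twice with warm DPBS; compounds added in HBSS. N-acetylcysteine used at 3 mM. Fluorescence read at Ex 483 / Em 530 nm, with the 30 min point taken. Unpaired t-test.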

The subject of a further data set is BXPC-3. Kind of data set: Cytotoxicity against human BXPC-3 cells measured after 72 hrs by MTT assay. It counts as functional, cell-based. The note with it: BXPC-3, 72 h. An outline of the steps: (§3)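 Cells were kept in RPMI 1640 with 10% FBS at 37 °C, 5% CO₂, under 35 passages. Cells were seeded, attached overnight and treated with compound or DMSO for 72 h. MTT was added at 0.3 mg/mL for 3 h, then dissolved in DMSO and read as absorbance at 570 nm. IC50 was fitted from the curve. Values are mean ± sd of three independent experiments.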
(Tetrazolium dyes change colour on reduction, which living cells bring about.)

For data set [4], the system named is MIA PaCa-2. Kind of data set: Cytotoxicity against human MIA PaCa-2 cells measured after 72 hrs by MTT assay. It counts as functional, cell-based. The following applies: MIA PaCa-2, 72 h. An outline of the steps:
as §3

In data set [5] the test system is PANC-1. Kind of data set: Cytotoxicity against human PANC-1 cells measured after 72 hrs by MTT assay. It counts as functional, cell-based. The note with it: PANC-1, 72 h. An outline of the steps: as §3
A short description of data set [6]: Drug level in mouse plasma treated with QD394 at 500 uM measured after 0.5 hrs by LC-MS/MS analysis.
Data set [7] concerns MIA PaCa-2. Kind of data set: Down regulation of PNPT1 expression in human MIA PaCa-2 cells at 3 times IC50 measured after 4 hrs by proteomics analysis. It counts as functional, cell-based.
Data set [8] has as its system MIA PaCa-2. Kind of data set: Induction of reactive oxygen species in human MIA PaCa-2 cells assessed as reduction in GSH to GSSG ratio at 1 to 2 uM measured after 2 to 4 hrs by GSH/GSSG-glo assay. It counts as functional, cell-based. The note with it: dose microM 1-2, time hrs 2-4. An outline of the steps:
as §1

The test system of data set [9] is MIA PaCa-2. Kind of data set: Down regulation of PNPT1 expression in human MIA PaCa-2 cells at 3 times IC50 measured after 4 hrs in presence of NQO1 inhibitor dicoumarol by proteomics analysis. It counts as functional, cell-based.
Data set [10] relates to MIA PaCa-2. Kind of data set: Down regulation of LRPPRC expression in human MIA PaCa-2 cells at 3 times IC50 measured after 4 hrs by proteomics analysis. It counts as functional, cell-based.
The test system of data set [11] is MIA PaCa-2. Kind of data set: Down regulation of PNPT1 expression in human MIA PaCa-2 cells at 3 times IC50 measured after 4 hrs in presence of NAC by proteomics analysis. It counts as functional, cell-based.
The test system of data set [12] is PANC-1. Kind of data set: Down regulation of LRPPRC expression in human PANC-1 cells at 3 times IC50 measured after 1 to 24 hrs by proteomics analysis. It counts as functional, cell-based. The note with it: time hrs 1-24.
The subject of data set [13] is MIA PaCa-2. Kind of data set: Inhibition of colony formation in human MIA PaCa-2 cells at 0.6 uM measured after 7 to 9 days in presence of necroptosis inhibitor necrostatin-1 by crystal violet staining based assay. It counts as functional, cell-based. The note with it: time day 7-9. An outline of the steps: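 Cells seeded overnight in 96-well plates at 300 cells/well (MIA PaCa-2) or 600 cells/well (BxPC-3), in RPMI 1640 with 10% FBS. Inhibitor added 1 h before compound, then continuous exposure for 7–9 days until control wells were 80–90% confluent. Stained with 0.05% crystal violet for 30 min, imaged after overnight drying and quantified.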

In data set [14] the test system is MIA PaCa-2. Kind of data set: Down regulation of LRPPRC expression in human MIA PaCa-2 cells at 3 times IC50 measured after 4 hrs in presence of NQO1 inhibitor dicoumarol by proteomics analysis. It counts as functional, cell-based.
In data set [15] the test system is PANC-1. Kind of data set: Down regulation of PNPT1 expression in human PANC-1 cells at 3 times IC50 measured after 1 to 24 hrs by proteomics analysis. It counts as functional, cell-based. The note with it: time hrs 1-24.
Data set [16] has as its system MIA PaCa-2. Kind of data set: Down regulation of LRPPRC expression in human MIA PaCa-2 cells at 3 times IC50 measured after 4 hrs in presence of NAC by proteomics analysis. It counts as functional, cell-based.
The subject of data set [17] is MIA PaCa-2. Kind of data set: Induction of ferroptosis in human MIA PaCa-2 cells assessed as increase in lipid peroxidation at 20 to 40 uM measured after 24 hrs by C11-BODIPY dye based fluorescence assay. The note with it: dose microM 20-40, time 24.0 hrs. It counts as functional, cell-based. A digest of the protocol: as §2
Data set [18] deals with MIA PaCa-2. Kind of data set: Induction of ferroptosis in human MIA PaCa-2 cells assessed as increase in lipid peroxidation at 0.5 uM measured after 24 hrs by C11-BODIPY dye based fluorescence assay. It counts as functional, cell-based. A digest of the protocol: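 MIA PaCa-2 cells were treated for the set time, then given 10 μM C11-BODIPY for 30 min at 37 °C and washed. Fluorescence was read at 581/591 nm (reduced dye) and 488/510 nm (oxidized dye). The intensity ratio was compared by unpaired t-test.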

In the case of `CCCCS(=N)(=O)CCC(N)C(=O)O` (stereo unspecified), the inhibition result with MIA PaCa-2 [1] is “Active”.
For `CC(C)(C)OO`, in the data set with MIA PaCa-2 [2], the outcome was Active. In addition, in the data set with MIA PaCa-2 [3], the result was inactive.
As a reminder, the IC50 is the concentration at which inhibition is half-maximal. For `O=C1C(Nc2ccc(C3CCCCC3)cc2)=CC(=O)c2ncncc21`, the IC50 with BXPC-3 was found to be 500 nM; in the data set on MIA PaCa-2 [4], 1200 nM; in the data set on PANC-1 [5], 900 nM.
On to `CN1CCN(c2ccc(NC3=CC(=O)c4ncncc4C3=O)cc2)C(O)C1` (stereo unspecified), for which, in data set [6], the Drug uptake result is “Active”.
With `O=C1C(Nc2ccc(N3CCOCC3)cc2)=CC(=O)c2ncncc21`, the figures for the IC50 in the data set with BXPC-3, with MIA PaCa-2 [4] and in the data set with PANC-1 [5] were 2300 nM, 1500 nM and 800 nM, respectively.
For the compound `CN1C(O)CN(c2ccc(NC3=CC(=O)c4ncncc4C3=O)cc2)CC1O` (stereo unspecified), the Drug uptake entry in [6] is “Active”.
In the case of `CC(=O)c1cc2c(o1)C(=O)c1ccccc1C2=O`, the result with MIA PaCa-2 [7], in the data set with MIA PaCa-2 [8], in the data set on MIA PaCa-2 [10], with MIA PaCa-2 [11] and in the data set on MIA PaCa-2 [16] was Active. Also, the outcome in the data set on MIA PaCa-2 [9], in the data set with PANC-1 [12], in the data set with MIA PaCa-2 [14] and in the data set with PANC-1 [15] was inactive. Also, the inhibition entry in the data set with MIA PaCa-2 [13] is “inactive”. In the data set on MIA PaCa-2 [1], the inhibition result is “Active”.
On to `CN1CCN(c2ccc(NC3=C(SCC(N)C(=O)O)C(=O)c4ncncc4C3=O)cc2)CC1` (stereo unspecified), for which, in data set [6], the Drug uptake entry is listed as “Active”.
On to `CCc1ccc(-c2ccc(NC3=CC(=O)c4ncncc4C3=O)cc2)cc1`, for which the results for the IC50 with BXPC-3, with MIA PaCa-2 [4] and with PANC-1 [5] were 1600 nM, 1500 nM and 2300 nM, respectively.
For the compound `CN1CCN(c2ccc(NC3C(=O)c4cncnc4C(=O)C3O)cc2)CC1` (stereo unspecified), the Drug uptake result in data set [6] is listed as “Active”.
On to `COc1c(Nc2ccc(N3CCN(C)CC3)cc2)cc(OC)c2ncncc12`, for which, in [6], the Drug uptake result is given as “Active”.
Turning to `O=C1C(Nc2ccc(N3CCCCC3)cc2)=CC(=O)c2ncncc21`, the 50% inhibitory concentration (IC50) with BXPC-3 amounted to 2500 nM; with MIA PaCa-2 [4], 2400 nM; with PANC-1 [5], 1400 nM.
Consider `CCOc1ccccc1-n1c(C(C)N2CCN(C(=O)COc3ccc(Cl)cc3)CC2)nc2ccccc2c1=O` (stereo unspecified), for which the outcome in the data set on MIA PaCa-2 [17] was Active.
Take `O=C1C(Nc2ccc3c(c2)Cc2ccccc2-3)=CC(=O)c2ncncc21`: the half-inhibitory concentration (IC50) in the data set with BXPC-3 turned out to be 2600 nM; in the data set on MIA PaCa-2 [4], 2200 nM; with PANC-1 [5] it was 1600 nM.
In the same order, the values of `O=C1C(Nc2cccc3c2Cc2ccccc2-3)=CC(=O)c2ncncc21` are 4500 nM, 3100 nM and 4700 nM.
`O=C1C(Nc2ccc(-c3ccccn3)cc2)=CC(=O)c2ncncc21`: the 50% inhibitory concentration (IC50) in the data set on BXPC-3 is 2700 nM; in the data set on MIA PaCa-2 [4], 2000 nM; with PANC-1 [5] it was 800 nM.
In the same order, the values of `O=C1C(Nc2ccc(-c3ccc(Cl)cc3)cc2)=CC(=O)c2ncncc21` are 10100 nM, 9700 nM and 4400 nM.
In the same order, the values of `O=C1C(Nc2ccc(-c3cc(Cl)cc(Cl)c3)cc2)=CC(=O)c2ncncc21` are 3300 nM, 3100 nM and 1900 nM.
In the case of `O=C1C(Nc2cccc(-c3ccccc3)c2)=CC(=O)c2ncncc21`, the IC50 in the data set on BXPC-3 came out at 5100 nM; in the data set on MIA PaCa-2 [4] it was 2400 nM; in the data set on PANC-1 [5], 2300 nM.
For the compound `COC(=O)c1ccc([C@H]2c3[nH]c4ccccc4c3C[C@H](C(=O)OC)N2C(=O)CCl)cc1`, in the data set on MIA PaCa-2 [18], the result was Active.
